Bioassay records: PubChem BioAssay, several laboratories
SUMO1 PPI mod – modulators of SUMO1 protein-protein interactions, primary screen, biochemical, uHTS | Small ubiquitin-related modifier 1 (Homo sapiens), P63165 | SUMO1 binding to a labelled peptide, TR-FRET, 1 h | inhibition, % at 20 µM | 360,000 compounds, 0.33% hits | AID 602429, 2012; in the data active = inhibition above about 37%
DNMT1 block – human DNMT1 methyltransferase inhibitors, primary screen, biochemical, molecular beacon, fluorescence, HinP1I cleavage, uHTS; 360,000 compounds, 0.83% hits; DNA (cytosine-5)-methyltransferase 1 (Homo sapiens), P26358; inhibition (reported as % activation of signal), % at 10 µM; AID 588458, 2011; in the data active = inhibition above about 50%
UHRF1 MBD2 ctr – UHRF1 methylated DNA binding inhibitors, primary screen, counter-screen for MBD2 inhibitor project, biochemical, TR-FRET, human UHRF1, single concentration. E3 ubiquitin-protein ligase UHRF1 (Homo sapiens), Q96T88. UHRF1 binding to methylated oligo. inhibition, % at 4.4 µM. 370,000 compounds, 0.75% hits;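 note: UHRF1 SRA domain binding a hemimethylated CpG hairpin DNA probe; 0% = median of test compound wells and 100% = reference inhibitor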
DSG3 Ab inh – inhibitors of pemphigus antibody binding to DSG3, primary screen, biochemical, bead-based, flow cytometry, scFv-GFP | Desmoglein-3 (Homo sapiens), P32926 | DSG3-coupled beads, scFv-anti-DSG3-GFP binding; active compounds read low | binding (percent of control), % at 10 µM | 310,000 compounds, 0.48% hits;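 active = binding more than 3 SD below its plate's average and above zero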;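 note: hits lower antibody fragment binding to DSG3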
Target sequence (P32926 whole entry, looked up, the tested form may be a part): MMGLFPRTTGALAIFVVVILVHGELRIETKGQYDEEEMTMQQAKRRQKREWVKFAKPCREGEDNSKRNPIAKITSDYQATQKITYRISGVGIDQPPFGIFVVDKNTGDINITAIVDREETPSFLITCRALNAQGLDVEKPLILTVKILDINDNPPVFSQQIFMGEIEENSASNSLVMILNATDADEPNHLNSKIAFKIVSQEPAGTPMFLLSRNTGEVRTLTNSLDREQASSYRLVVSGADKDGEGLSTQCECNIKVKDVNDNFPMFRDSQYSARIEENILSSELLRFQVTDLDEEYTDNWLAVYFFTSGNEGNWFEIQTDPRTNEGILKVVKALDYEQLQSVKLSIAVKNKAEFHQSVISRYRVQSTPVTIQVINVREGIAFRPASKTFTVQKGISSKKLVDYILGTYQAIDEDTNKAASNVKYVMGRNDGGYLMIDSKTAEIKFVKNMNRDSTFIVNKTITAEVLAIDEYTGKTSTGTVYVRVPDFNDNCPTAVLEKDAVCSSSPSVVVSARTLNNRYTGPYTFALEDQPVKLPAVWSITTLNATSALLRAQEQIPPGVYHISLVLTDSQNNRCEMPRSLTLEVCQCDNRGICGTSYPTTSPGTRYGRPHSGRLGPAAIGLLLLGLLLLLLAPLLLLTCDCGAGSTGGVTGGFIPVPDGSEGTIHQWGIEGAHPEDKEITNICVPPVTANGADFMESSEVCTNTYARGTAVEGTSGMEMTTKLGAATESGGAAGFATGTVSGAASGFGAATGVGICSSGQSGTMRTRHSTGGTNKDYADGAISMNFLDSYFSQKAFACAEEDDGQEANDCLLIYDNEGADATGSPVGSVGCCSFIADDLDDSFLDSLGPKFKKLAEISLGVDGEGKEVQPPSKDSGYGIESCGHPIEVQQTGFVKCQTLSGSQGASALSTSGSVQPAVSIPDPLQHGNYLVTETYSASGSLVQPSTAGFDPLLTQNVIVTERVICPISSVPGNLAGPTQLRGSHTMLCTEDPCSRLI
MBD2 DNA inh – inhibitors of MBD2 binding to methylated DNA, primary screen, biochemical, TR-FRET, DNA-binding domain, human; Methyl-CpG-binding domain protein 2 (Homo sapiens), Q9UBB5; MBD2 binding to methylated oligonucleotide; inhibition, % at 4.4 µM; 370,000 compounds, 0.31% hits; AID 686964, 2013; in the data active = inhibition above about 13%
HCV NS3 hel inh – inhibitors of HCV NS3 helicase, primary screen, biochemical, Cy5 molecular beacon fluorescence. NS3 helicase DNA unwinding. inhibition, % at 10.9 µM. 290,000 compounds, 0.56% hits. AID 1800, 2009;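 active = inhibition above the mean of all tested compounds plus 3 SD, set per campaign, cut at about 35% in these data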;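 note: 0% = DMSO wells and 100% = thioflavine S control wells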
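Assay system – hepatitis C virus NS3 helicase domain fragment enzyme · Buffer or medium – MOPS pH 6.5, MgCl2, DTT, Tween20, BSA · Reagent – Cy5/quencher beacon DNA duplex and ATP to start · Compound – single 10.9 µM dose · Timing – 1 h at 25 °C · Technique – Cy5 beacon fluorescence read at start and 1 h · Measure – % inhibition of unwinding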
DNMT1 interf DR – spectral interference with molecular beacon fluorescence, dose response, artefact control for DNMT1 inhibitor project, biochemical, fluorescent molecular beacon. shares compounds with DNMT1 block. spectral interference counter-screen. IC50, µM. 200 tested, under 10 active. AID 602382, 2012; call rule not given here
DNMT1 confirm – DNMT1 methyltransferase inhibitor retest, confirmation, biochemical, molecular beacon, fluorescence, single concentration; shares compounds with DNMT1 block; DNMT1 molecular beacon HinP1I cleavage; inhibition, % at 10 µM; 2,300 compounds, 8% hits;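 active = average inhibition of at least 30% in the single-concentration confirmation test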
Beacon interf – shows spectral interference in the DNMT1 beacon assay; shares compounds with DNMT1 block; activation (fluorescence interference), % at 10 µM; 2,300 compounds, 1% hits; DNMT1 molecular beacon spectral interference counterscreen, fluorescence 485/520;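 active = activation of at least 30% at 10 µM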;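 note: DNMT1 catalytic domain with a HinP1I cleavage step and a FAM/dabcyl DNA beacon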
UHRF1 ctr MBD2 – UHRF1 methylated DNA binding inhibitors, counter-screen for MBD2 inhibitor project, biochemical, TR-FRET, human UHRF1 | inhibition, % at 4.4 µM | UHRF1 binding to methylated oligonucleotide | 1,000 compounds, 25% hits | shares compounds with MBD2 DNA inh;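 note: UHRF1 SRA domain binding a labeled hemimethylated CpG hairpin DNA; 0% = vehicle only and 100% = reference inhibitor with vehicle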
MBD2 DBD conf – inhibitors of MBD2 binding to methylated DNA, confirmation, biochemical, TR-FRET, DNA-binding domain, human; 1,000 compounds, 26% hits; shares compounds with MBD2 DNA inh; TR-FRET MBD2-DBD binding to methylated oligonucleotide; inhibition, % at 4.4 µM; in the data active = inhibition above about 14%
Active calls of the source: *; / = not tested or not shown. Most compounds without a hit are left out; they make up all but 2.5% or so of the library. Cut-off read from the data, not from the text of the source, unless noted: active = inhibition above about 21%; inactive = the rest.

SMILES	SUMO1 PPI mod	DNMT1 block	UHRF1 MBD2 ctr	DSG3 Ab inh	MBD2 DNA inh	HCV NS3 hel inh	DNMT1 interf DR	DNMT1 confirm	Beacon interf	UHRF1 ctr MBD2	MBD2 DBD conf
CC(=O)N(c1ccccc1)c1nc(C)cc(C)c1C#N	-2	-2	-1	/	-3	-2	/	/	/	/	/
O=C(Nc1ccc(Nc2ccccc2)cc1)c1ccccc1	/	/	4	105	0	/	/	/	/	/	/
c1coc(-c2ccc3nncn3c2)c1	87*	102*	76*	/	39*	/	>99	76*	1	62*	34*
O=C(O)c1ccc(-n2cccc2/C=C2/NC(=O)N(c3ccccc3)C2=O)cc1	89*	93*	77*	93	37*	17	>99	83*	-3	72*	44*
CC1CC(C)CN(CCCNS(=O)(=O)c2cc(Br)cc3c2N(C(=O)C2CC2)CC3)C1 (stereo not drawn)	1	0	1	105	4	9	/	/	/	/	/
Cn1cnnc1SCC(=O)Nc1cc(C(F)(F)F)ccc1N1CCOCC1	0	0	3	100	-2	6	/	/	/	/	/
Cn1c(-c2ccccc2)cnc1NCc1cc2c(cc1[N+](=O)[O-])OCO2	-12	8	-7	110	-6	-5	/	/	/	/	/
Cc1cc(C)n2c(SCCO)nnc2n1	3	-2	1	109	0	6	/	/	/	/	/
CCOC(=O)C1CCCN(C(=O)c2cc(-c3ccco3)nc3ccccc23)C1 (stereo not drawn)	24	100*	38*	84	20*	/	>99	65*	-1	39*	24*
CN(C)c1ccc2cc(S(=O)(=O)O)cc(O)c2c1	28	63*	83*	84	45*	/	/	5	-1	29*	6
O=C(O)c1ccc(-n2cccc2/C=C2/SC(=O)N(CC(=O)N3CCCC3)C2=O)cc1	81*	91*	76*	86	44*	20	>99	81*	-4	85*	49*
Cc1ccc(-c2nc3s/c(=C\c4ccco4)c(=O)n3n2)cc1	4	79*	30*	80	15*	17	/	5	-1	12	5
N#Cc1c(SCC(=O)Nc2nncs2)sc2c(O)cc(=O)[nH]c12	32	71*	48*	108	18*	24	/	3	-1	43*	23*
O=C1/C(=C/c2ccncc2)Oc2cc(OS(=O)(=O)c3ccccc3)ccc21	-12	-9	1	97	0	6	/	/	/	/	/
CCc1ccc(N2CSC3=C(C#N)C(c4cccs4)CC(=O)N3C2)cc1 (stereo not drawn)	19	49	/	100	/	27	/	/	/	/	/
